pKd: −log10 of the molar value. Activity calls are given as the source filed them. No cut-off for these calls is given here.
Assays:
[1] = biological target: Human immunodeficiency virus type 1 integrase (Human immunodeficiency virus 1, UniProt Q7ZJM1); assay: Binding affinity to HIV1 integrase tetrameric form by fluorescence anisotrophy
Outline: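 Fluorescence anisotropy at 10°C in 20 mM Tris pH 7.4/185 mM NaCl (ionic strength 190 mM). His-tagged IN was titrated into fluorescein-labeled LEDGF/p75 peptide (0.05–0.1 μM) in 20 aliquots at 1-min intervals. Excitation was 480 nm and emission 530 nm. Kd was obtained from a Hill-equation fit.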

[2] = tested on: Human immunodeficiency virus 1; assay: Inhibition of HIV1 genome integration assessed as integrated viral DNA level at 2.5 uM by RT-PCR method; assay type: functional
Outline: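 Integrated proviral DNA in infected cells was measured by nested real-time PCR. The second round used SYBR green with 300 nM primers and 50 cycles (95°C 15 s, 60°C 60 s). Quantification used a standard curve from full-length HIV-1 HXB2 plasmid (5 ng–0.25 fg). Samples were run in quadruplicate. Results are expressed as percentage of integrated viral DNA.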

[3] = tested on: Human immunodeficiency virus 1; assay: Inhibition of HIV1 replication in human H9 cells assessed as reduction of p24 protein level after 10 days; assay type: functional, organism-based
Outline: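 H9 T-lymphoid cells were preincubated 2 h with compound, then infected with wild-type HIV-1 HXB2 at MOI 0.1 (1 h adsorption at 37°C, then washed). Cells were cultured 10 days, and p24 released into the medium was measured by capture assay.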

HeLa = assay: Toxicity against human HeLa cells by MTT method; assay type: cell-based
[4] = biological target: Human immunodeficiency virus type 1 integrase (Human immunodeficiency virus 1) (UniProt Q7ZJM1); assay: Inhibition of HIV1 integrase binding to LTR DNA by fluorescence anisotrophy
Chain of Human immunodeficiency virus type 1 integrase (Human immunodeficiency virus 1) (Q7ZJM1 as listed by the source): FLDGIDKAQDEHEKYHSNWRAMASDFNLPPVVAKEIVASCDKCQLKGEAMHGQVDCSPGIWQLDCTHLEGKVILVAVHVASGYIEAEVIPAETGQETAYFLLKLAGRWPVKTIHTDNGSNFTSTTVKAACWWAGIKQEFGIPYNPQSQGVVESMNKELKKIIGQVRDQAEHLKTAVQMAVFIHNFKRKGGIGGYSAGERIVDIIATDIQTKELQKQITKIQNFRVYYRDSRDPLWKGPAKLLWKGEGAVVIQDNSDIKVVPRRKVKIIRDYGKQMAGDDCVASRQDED
Outline: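 Competition anisotropy at 10°C in 20 mM Tris pH 7.4/185 mM NaCl. LEDGF/p75 peptide (500 nM) was preincubated 0.5 h with His-tagged IN (4 μM), then titrated into fluorescein-labeled 36-mer HIV-1 LTR DNA (10 nM). Excitation 480 nm, emission 530 nm.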

[5] = tested on: Human immunodeficiency virus 1; assay: Inhibition of HIV1 Tat-mediated HIV1 reporter gene expression in human TZM-bl HeLa MAGI cells; assay type: functional, organism-based
Outline: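 TZM-bl (HeLa MAGI) cells carrying a Tat/TAR-driven β-galactosidase reporter were grown in DMEM with 10% FCS, seeded at 10 × 10^3 cells per well, and infected with HIV-1 at equal MOI. Read-out was reporter expression by MAGI assay.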

[6] = tested on: Human immunodeficiency virus 1; assay: Effect on HIV1 replication in sup T1 cells assessed as total reverse transcribed viral DNA level at 12.5 uM by PCR; assay type: functional, organism-based
Outline: (§1)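 Sup T1 cells (RPMI 1640, 10% FCS) were pretreated 2 h with compound, then infected with HIV-1 Δenv/VSV-G (HXB2 backbone) at MOI 2 for 6 h. Total viral DNA was detected by Gag-specific PCR on 10 ng DNA with 3.5 mM MgCl2 and 29 cycles.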

[7] = biological target: Human immunodeficiency virus type 1 integrase (Human immunodeficiency virus 1) (UniProt Q7ZJM1); assay: Inhibition of HIV1 integrase 3'-end processing activity
[8] = tested on: Human immunodeficiency virus 1; assay: Inhibition of HIV1 in sup T1 cells assessed as total reverse transcribed viral DNA at 2 uM by PCR; assay type: functional, organism-based; outline: as §1
[9] = biological target: Human immunodeficiency virus type 1 integrase (Human immunodeficiency virus 1) (UniProt Q7ZJM1); assay: Inhibition of HIV1 integrase 3'-end processing activity at 21 uM
[10] = biological target: Human immunodeficiency virus type 1 integrase (Human immunodeficiency virus 1) (UniProt Q7ZJM1); assay: Inhibition of HIV1 integrase strand transfer activity in presence of LTR DNA template

Chain of Human immunodeficiency virus type 1 integrase (Q7ZJM1 whole entry): as the sequence (Q7ZJM1 as listed by the source) above

Molecule | pKd [1] | inhibition at 2.5 µM [2] [%] | Activity [3] | Activity (HeLa) | fold inhibition [4] [fold] | Activity [5] | Activity [6] | Activity [7] | Activity [8] | Activity [9] | Activity [4] | Activity [10]
H-WNSLKIDNLDV-OH | 5.43 | > 90 | Active | Non-toxic | 3 | Dose-dependent effect | inactive | Active | – | – | – | –
H-WIHAEIKNSLKIDNLDVNRCIEALD-OH | 5.36 | – | – | – | 3 | – | – | – | – | – | – | –
Cc1cn([C@H]2C[C@H](N=[N+]=[N-])[C@@H](CO)O2)c(=O)[nH]c1=O | – | – | – | – | – | – | – | – | Active | – | – | –
H-WKKIRRFVSQVIM-OH | 4.92 | > 90 | Active | Non-toxic | – | Dose-dependent effect | inactive | Active | – | Active | 6 | Active
